# Experimental data as given in ChEMBL document CHEMBL4130370, “Discovery of 5,6-diaryl-1,2,4-triazines hybrids as potential apoptosis inducers” (Eur J Med Chem, 2017).
# Experiments:
# Type in all cases: functional, cell-based
# MGC-803 = assay: Antiproliferative activity against human MGC803 cells after 48 hrs by MTT assay; details: MGC-803, 48 h
# How it was run: (§1)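 Cells exposed to compounds for 48 h, then read by MTT. IC50 is the concentration giving 50% inhibition of tumour cell proliferation, taken from dose-response curves. Values are means±SD of three independent experiments. 5-FU was the reference drug.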
# PC-3 = assay: Antiproliferative activity against human PC3 cells after 48 hrs by MTT assay; details: PC-3, 48 h; how it was run: as §1
# ECa-109 cell line = assay: Antiproliferative activity against human EC109 cells after 48 hrs by MTT assay; details: ECa-109, 48 h; how it was run: as §1
# SK-N-SH = assay: Antiproliferative activity against human SK-N-SH cells after 48 hrs by MTT assay
SMILES,IC50 (MGC-803) [µM],IC50 (PC-3) [µM],IC50 (ECa-109 cell line) [µM],IC50 (SK-N-SH) [µM]
NS(=O)(=O)c1ccc(-n2cc(CSc3nnc(-c4ccccc4)c(-c4ccccc4)n3)nn2)cc1,> 100,> 100,> 100,
O=C(/C=C/c1ccc(OCCCn2cc(CSC3=NCCS3)nn2)cc1)c1ccc(Br)cc1,,,,8.16
C#CCSc1nnc(-c2ccccc2)c(-c2ccccc2)n1,> 100,> 100,> 100,
O=c1ccc2ccc(OCCCn3cc(CSc4nnc(-c5ccccc5)c(-c5ccccc5)n4)nn3)cc2o1,> 100,92.3,> 100,
O=C(O)CCSc1nnc(-c2ccccc2)c(-c2ccccc2)n1,> 100,> 100,> 100,
c1ccc(Cn2cc(CSc3nnc(-c4ccccc4)c(-c4ccccc4)n3)nn2)cc1,11.3,15.6,11.1,
Clc1ccc(Cn2cc(CSc3nnc(-c4ccccc4)c(-c4ccccc4)n3)nn2)cc1,13.2,14.7,24.2,
Brc1ccc(Cn2cc(CSc3nnc(-c4ccccc4)c(-c4ccccc4)n3)nn2)cc1,> 100,22,> 100,
Cc1ccc(Cn2cc(CSc3nnc(-c4ccccc4)c(-c4ccccc4)n3)nn2)cc1,34.8,22.6,12.4,
